Results reported in ChEMBL document CHEMBL1133088 (J Med Chem, 2000).

Tests used:
[1] = Equilibrium association constant interacting with unilamellar vesicles of electroneutral in PBS buffer at pH 7.4; format: ADME
Outline: (§1)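 Fluorescence anisotropy titration of 1 uM total drug with small unilamellar vesicles (DMPC or DMPG) in PBS, pH 7.4, 37 °C. SUVs were sonicated from 10 mg/mL lipid stocks and annealed 30 min at 37 °C; DMPG pH was readjusted to 7.4. Readings were taken about 0.5–1 min after mixing. K came from least-squares slopes of double-reciprocal plots (1/bound fraction vs 1/[lipid]).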

[2] = Half life in human blood.; format: ADME, organism-based; details: whole blood
Outline: (§2)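 Lactone-ring hydrolysis of 1 uM drug at 37 °C and pH 7.4, incubated in PBS, in PBS containing physiologically relevant HSA or albumin-free red blood cells, or in whole human blood. Isocratic acetonitrile/2% triethylamine acetate (pH 5.5) at 1 mL/min; lactone eluted near 7.0 min, carboxylate near 2.0 min.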

[3] = Half life of compound in PBS suspension; format: ADME; outline: as §2
[4] = Half life of compound in PBS with HSA suspension; format: ADME; details: human, HSA (human serum albumin) in PBS; outline: as §2
[5] = Equilibrium association constant interacting with unilamellar vesicles of negatively charged DMPG in PBS buffer at pH of 7.4 and 37 degrees celsius.; format: ADME; details: pH 7.4; outline: as §1
[6] = Half life for of compound in PBS with RBC suspension; format: ADME; details: RBC (red blood cell) suspension in PBS; outline: as §2
[7] = % lactone at different intervals of time in PBS suspension; format: ADME; details: buffer; outline: as §2
[8] = % lactone at different intervals of time in PBS with HSA suspension; format: ADME; details: human, buffer; outline: as §2
[9] = % lactone at different intervals of time in PBS with RBC suspension; format: ADME; details: erythrocytes; outline: as §2
Homo sapiens = species: Homo sapiens; experiment: % lactone at different intervals of time in human blood.; format: ADME, organism-based; outline: as §2
U-87 MG [10] = experiment: Inhibition of tumor growth at day 28 postimplantation after administration of 10 mg/kg/day in nude mouse U87 glioma subcutaneous model system; format: functional, U-87MG ATCC; details: sc, 672 h
U-87 MG [11] = experiment: Inhibition of tumor growth at day 28 postimplantation after administration of 3 mg/kg/day in nude mouse U87 glioma subcutaneous model system; format: functional, U-87MG ATCC; details: sc, 672 h
Tumor Cell line = experiment: Mean GI50 against variety of human tumor cell lines; format: functional
Outline: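 NCI tumour cell panel: 5000–40 000 cells/well preincubated 24 h at 37 °C, then exposed 48 h (5% CO2) to five 10-fold dilutions from DMSO stocks. Highest well concentration in routine testing was 10^-4 M. Growth was read by sulforhodamine B protein staining.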

[12] = Inhibition against MDA-MB-435 S human breast cancer cells in the absence of albumin; format: functional, cell-based
Outline: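 Read-out was sulforhodamine B, which stains protein in cells and cell fragments still attached to the dish bottom, including dying or dead attached cells. IC50 was derived from the cell survival profiles.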

MDA-MB-435 [13] = experiment: Inhibition against MDA-MB-435 human breast cancer cells in the absence of HSA; format: functional, cell-based
Outline: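 MDA-MB-435 S human breast cancer cells exposed to drug with or without added HSA. Viability was read after a 3-day growth assay by sulforhodamine B staining of protein remaining attached to the dish.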

MDA-MB-435 [14] = experiment: Inhibition against MDA-MB-435 human breast cancer cells in the presence of 1 mg/mL HSA

| half-life ([6]; human) [min] | IC50 [12] [nM] | Compound | KDMPC [1] [M⁻¹] | half-life [2] [min] | half-life [3] [min] | half-life [4] [min] | KDMPG [5] [M⁻¹] | half-life [6] [min] | Lactone [7] [%] | Lactone [8] [%] | Lactone [9] [%] | Lactone (Homo sapiens) [%] | inhibition in vivo at 10 mg/kg/day (U-87 MG [10]) [%] | inhibition in vivo at 3 mg/kg/day (U-87 MG [11]) [%] | GI50 (Tumor Cell line) [nM] | IC50 (MDA-MB-435 [13]) [nM] | IC50 (MDA-MB-435 [14]) [nM] |
| --- | --- | --- | --- | --- | --- | --- | --- | --- | --- | --- | --- | --- | --- | --- | --- | --- | --- |
|  |  | CC[C@@]1(O)C(=O)OCc2c1cc1n(c2=O)Cc2c-1nc1ccccc1c2[Si](C)(C)CCCCl | 2800 | 85.6 | 23.3 | 16 | 2500 | 59.7 | 12 | 2.7 | 43.4 | 2.2 |  |  |  |  |  |
|  |  | CC[C@@]1(O)C(=O)OCc2c1cc1n(c2=O)Cc2c-1nc1ccc(O)cc1c2[Si](C)(C)CCCCl | 2200 | 65.3 | 29.5 | 48 | 1200 | 67.7 | 11.3 | 17.2 | 50.2 | 17.8 |  |  |  |  |  |
|  |  | CC[C@@]1(O)C(=O)OCc2c1cc1n(c2=O)Cc2c-1nc1ccccc1c2[Si](C)(C)C(C)(C)C | 15500 | 71 | 27.9 | 46.3 | 16000 | 79.4 | 12.2 | 0.1 | 59.4 | 1 |  |  |  |  |  |
|  |  | CCc1c2c(nc3ccc(O)cc13)-c1cc3c(c(=O)n1C2)COC(=O)[C@]3(O)CC [7-ETHYL-10-HYDROXYCAMPTOTHECIN] | 260 | 32 | 20.9 | 36.1 | 160 | 24.4 | 15.3 |  | 37.5 | 19.5 |  |  |  |  |  |
| 51.4 | 14 | CC[C@@]1(O)C(=O)OCc2c1cc1n(c2=O)Cc2c-1nc1ccc(O)cc1c2[Si](C)(C)C(C)(C)C [AR-67] | 2500 |  | 31.8 | 119 | 2800 |  | 10.2 | 10.5 | 41.4 | 30.5 | 73 | 61 | 21 |  |  |
|  |  | CC[C@@]1(O)C(=O)OCc2c1cc1n(c2=O)Cc2cc3ccccc3nc2-1 [CAMPTOTHECIN] | 100 |  |  | 11.9 | 100 | 30.8 | 17 | < 0.5 | 34.6 | 5.3 |  |  | 44 | 15 | 375 |
|  |  | CC[C@@]1(O)C(=O)OCc2c1cc1n(c2=O)Cc2cc3cc(O)ccc3nc2-1 [HYDROXYCAMPTOTHECIN] |  |  |  |  |  |  |  |  |  |  |  |  | 36 |  |  |
|  |  | CC[C@@]1(O)C(=O)OCc2c1cc1n(c2=O)Cc2cc3c(CN(C)C)c(O)ccc3nc2-1 [TOPOTECAN] | 10 |  |  |  | 50 |  |  |  |  |  |  |  |  |  |  |
